The source made the active and inactive calls. The calls are words filed in the database; no cut-off is given here. Residues, ends and D or L forms follow the SMILES beside them.
Legend:
[1] = biological target: Heat shock protein HSP 90-beta (Homo sapiens) (UniProt P08238); experiment: Inhibition of Hsp90 (unknown origin) at 50 uM preincubated for 1 hr followed by denatured luciferase addition measured at 60 mins by bright glo luciferase refolding assay in presence of Hsp70/Hsp40/HOP relative to control
Sequence of Heat shock protein HSP 90-beta (Homo sapiens) (P08238 whole entry): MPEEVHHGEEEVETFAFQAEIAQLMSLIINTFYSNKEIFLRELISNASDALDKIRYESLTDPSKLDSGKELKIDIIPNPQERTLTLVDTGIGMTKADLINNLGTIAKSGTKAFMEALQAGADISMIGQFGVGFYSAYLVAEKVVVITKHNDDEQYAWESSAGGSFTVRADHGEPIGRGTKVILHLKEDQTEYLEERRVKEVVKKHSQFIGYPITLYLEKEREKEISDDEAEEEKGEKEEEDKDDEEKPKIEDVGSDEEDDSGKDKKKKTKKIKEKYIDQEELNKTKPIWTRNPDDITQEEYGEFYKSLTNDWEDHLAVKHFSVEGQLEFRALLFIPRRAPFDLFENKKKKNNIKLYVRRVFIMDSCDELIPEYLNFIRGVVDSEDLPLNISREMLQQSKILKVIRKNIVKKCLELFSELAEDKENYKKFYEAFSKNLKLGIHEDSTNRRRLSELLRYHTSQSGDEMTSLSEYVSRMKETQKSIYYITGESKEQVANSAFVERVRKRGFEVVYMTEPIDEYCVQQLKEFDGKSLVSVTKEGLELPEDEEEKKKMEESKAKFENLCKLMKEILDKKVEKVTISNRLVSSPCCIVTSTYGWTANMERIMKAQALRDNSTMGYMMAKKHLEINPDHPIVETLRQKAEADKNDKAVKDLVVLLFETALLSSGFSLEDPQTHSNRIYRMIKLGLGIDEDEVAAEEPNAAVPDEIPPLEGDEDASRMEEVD
Summary of the method: (§1)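 Pure-protein refolding: heat-denatured firefly luciferase incubated with 0.5μM hsp90, 1μM hsp70, 0.2μM hsp40 and 0.1μM HOP; compound at 50μM; luciferase activity followed over time, expressed versus control; n=3, mean±SEM.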

[2] = biological target: Heat shock protein HSP 90-beta (Homo sapiens) (UniProt P08238); experiment: Inhibition of Hsp90 (unknown origin) at 50 uM preincubated for 1 hr followed by denatured luciferase addition measured at 90 mins by bright glo luciferase refolding assay in presence of Hsp70/Hsp40/HOP relative to control; summary of the method: as §1
[3] = biological target: Heat shock protein HSP 90-beta (Homo sapiens) (UniProt P08238); experiment: Binding affinity to human Hsp90 assessed as inhibition of interaction with His/GST-tagged recombinant co-chaperone Cyp40 at 10 uM preincubated for 1 hr followed by co-chaperone addition measured after 1 hr by Western blotting analysis
Summary of the method: (§2)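 Purified native hsp90 combined with purified TPR co-chaperone (FKBP51, FKBP52, HOP, Unc45, CHIP, Cyp40 or TOM70), with increasing compound, 0–10 μM; hsp90–co-chaperone binding measured across the range.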

[4] = biological target: Heat shock protein HSP 90-beta (Homo sapiens) (UniProt P08238); experiment: Binding affinity to human Hsp90 assessed as inhibition of interaction with His/GST-tagged recombinant co-chaperone CHIP at 10 uM preincubated for 1 hr followed by co-chaperone addition measured after 1 hr by Western blotting analysis; summary of the method: as §2
[5] = biological target: Heat shock protein HSP 90-beta (Homo sapiens) (UniProt P08238); experiment: Inhibition of Hsp90 (unknown origin) at 50 uM preincubated for 1 hr followed by denatured luciferase addition measured at 105 mins by bright glo luciferase refolding assay in presence of Hsp70/Hsp40/HOP relative to control; summary of the method: as §1
[6] = biological target: T1, Heat shock protein HSP 90 (Oryctolagus cuniculus) (UniProt P11500); experiment: Inhibition of Hsp90 in rabbit reticulocyte lysate at 50 uM measured at 30 mins by bright glo luciferase refolding assay relative to control
T1 sequence (whole entry): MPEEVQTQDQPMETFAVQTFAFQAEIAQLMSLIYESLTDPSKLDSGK
Summary of the method: (§3)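 Heat-denatured firefly luciferase incubated in rabbit reticulocyte lysate, the complete lysate system; compound at 50μM; refolding followed over time by luciferase activity relative to control; n=3, mean±SEM.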

[7] = biological target: Heat shock protein HSP 90-beta (Homo sapiens) (UniProt P08238); experiment: Inhibition of Hsp90 (unknown origin) at 50 uM preincubated for 1 hr followed by denatured luciferase addition measured at 15 mins by bright glo luciferase refolding assay in presence of Hsp70/Hsp40/HOP relative to control; summary of the method: as §1
[8] = biological target: Heat shock protein HSP 90-beta (Homo sapiens) (UniProt P08238); experiment: Inhibition of Hsp90 in human HeLa cells assessed as downregulation of FKBP52 protein level at 50 uM after 30 hours by Western blotting analysis; format: cell-based
Summary of the method: (§4)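 HeLa cells treated at 5μM and 50μM; lysates western blotted for FKBP51, FKBP52 and glucocorticoid receptor; bands normalized to GAPDH and compared with DMSO control; n≥3, mean±SEM.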

[9] = biological target: Heat shock protein HSP 90-beta (Homo sapiens) (UniProt P08238); experiment: Inhibition of Hsp90 (unknown origin) at 50 uM preincubated for 1 hr followed by denatured luciferase addition measured at 75 mins by bright glo luciferase refolding assay in presence of Hsp70/Hsp40/HOP relative to control; summary of the method: as §1
[10] = biological target: Heat shock protein HSP 90-beta (Homo sapiens) (UniProt P08238); experiment: Inhibition of Hsp90 in human HeLa cells assessed as change in FKBP51 protein level at 50 uM after 30 hours by Western blotting analysis; format: cell-based; summary of the method: as §4
[11] = biological target: Heat shock protein HSP 90-beta (Homo sapiens) (UniProt P08238); experiment: Inhibition of Hsp90 in human HeLa cells assessed as change in Hsp70 protein expression at 5 uM to 50 uM after 30 hours by Western blotting analysis; format: cell-based
Summary of the method: (§5)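 HeLa cervical carcinoma cells treated at 5μM and 50μM; cell lysates probed for the heat shock response proteins hsp70, hsp90 and HSF1 by western blot, compared with DMSO.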

[12] = biological target: Heat shock protein HSP 90-beta (Homo sapiens) (UniProt P08238); experiment: Inhibition of Hsp90 (unknown origin) at 50 uM preincubated for 1 hr followed by denatured luciferase addition measured at 30 mins by bright glo luciferase refolding assay in presence of Hsp70/Hsp40/HOP relative to control; summary of the method: as §1
[13] = biological target: T1, Heat shock protein HSP 90 (Oryctolagus cuniculus); experiment: Inhibition of Hsp90 in rabbit reticulocyte lysate at 50 uM measured at 60 mins by bright glo luciferase refolding assay relative to control; summary of the method: as §3
[14] = biological target: T1, Heat shock protein HSP 90 (Oryctolagus cuniculus); experiment: Inhibition of Hsp90 in rabbit reticulocyte lysate at 50 uM measured at 90 mins by bright glo luciferase refolding assay relative to control; summary of the method: as §3
[15] = biological target: Heat shock protein HSP 90-beta (Homo sapiens) (UniProt P08238); experiment: Binding affinity to human Hsp90 assessed as inhibition of interaction with His/GST-tagged recombinant co-chaperone TOM70 at 10 uM preincubated for 1 hr followed by co-chaperone addition measured after 1 hr by Western blotting analysis; summary of the method: as §2
[16] = biological target: T1, Heat shock protein HSP 90 (Oryctolagus cuniculus); experiment: Inhibition of Hsp90 in rabbit reticulocyte lysate at 50 uM measured at 15 mins by bright glo luciferase refolding assay relative to control; summary of the method: as §3
[17] = biological target: Heat shock protein HSP 90-beta (Homo sapiens) (UniProt P08238); experiment: Inhibition of Hsp90 in human HeLa cells assessed as downregulation of Hsp90 protein expression at 5 uM to 50 uM after 30 hours by Western blotting analysis relative to DMSO-treated control; format: cell-based; summary of the method: as §5
[18] = biological target: T1, Heat shock protein HSP 90 (Oryctolagus cuniculus); experiment: Inhibition of Hsp90 in rabbit reticulocyte lysate at 50 uM measured at 45 mins by bright glo luciferase refolding assay relative to control; summary of the method: as §3
[19] = biological target: Heat shock protein HSP 90-beta (Homo sapiens) (UniProt P08238); experiment: Inhibition of Hsp90 (unknown origin) at 50 uM preincubated for 1 hr followed by denatured luciferase addition measured at 45 mins by bright glo luciferase refolding assay in presence of Hsp70/Hsp40/HOP relative to control; summary of the method: as §1
[20] = biological target: T1, Heat shock protein HSP 90 (Oryctolagus cuniculus); experiment: Inhibition of Hsp90 in rabbit reticulocyte lysate at 50 uM measured at 75 mins by bright glo luciferase refolding assay relative to control; summary of the method: as §3
[21] = biological target: Heat shock protein HSP 90-beta (Homo sapiens) (UniProt P08238); experiment: Inhibition of Hsp90 in human HeLa cells assessed as downregulation of HSF1 protein expression at 5 uM to 50 uM after 30 hours by Western blotting analysis relative to DMSO-treated control; format: cell-based; summary of the method: as §5
[22] = biological target: Heat shock protein HSP 90-beta (Homo sapiens) (UniProt P08238); experiment: Inhibition of Hsp90 (unknown origin) at 50 uM preincubated for 1 hr followed by denatured luciferase addition measured at 120 mins by bright glo luciferase refolding assay in presence of Hsp70/Hsp40/HOP relative to control; summary of the method: as §1
[23] = biological target: Heat shock protein HSP 90-beta (Homo sapiens) (UniProt P08238); experiment: Inhibition of Hsp90 (unknown origin) at 50 uM preincubated for 1 hr followed by denatured luciferase addition measured after 2 hrs by bright glo luciferase refolding assay in presence of Hsp70/Hsp40/HOP relative to control
Summary of the method: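 Purified refolding system: heat-denatured firefly luciferase incubated with 0.5 μM hsp90, 1 μM hsp70, 0.2 μM hsp40 and 0.1 μM HOP plus test agent (1 μM or 50 μM). Luciferase activity was followed over time up to 2 h and expressed relative to control. n=3, mean±SEM.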

[24] = biological target: Heat shock protein HSP 90-beta (Homo sapiens) (UniProt P08238); experiment: Inhibition of Hsp90 in human HeLa cells assessed as downregulation of glucocorticoid receptor protein level at 40 uM after 30 hours by Western blotting analysis in presence of proteasome inhibitor MG-132; format: cell-based
[25] = biological target: Heat shock protein HSP 90-beta (Homo sapiens) (UniProt P08238); experiment: Binding affinity to human Hsp90 assessed as inhibition of interaction with His/GST-tagged recombinant co-chaperone Unc45 up to 10 uM preincubated for 1 hr followed by co-chaperone addition measured after 1 hr by Western blotting analysis
Summary of the method: (§6)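 In vitro binding assay: pure native hsp90 combined with individual purified TPR co-chaperones (Unc45, CHIP, TOM70, Cyp40, FKBP51, FKBP52), with compound added in increasing amounts up to 5 or 10 μM. Co-chaperone–hsp90 association was scored against the compound-free condition.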

[26] = biological target: Heat shock protein HSP 90-beta (Homo sapiens) (UniProt P08238); experiment: Binding affinity to human Hsp90 assessed as inhibition of interaction with His/GST-tagged recombinant co-chaperone TOM70 up to 10 uM preincubated for 1 hr followed by co-chaperone addition measured after 1 hr by Western blotting analysis; summary of the method: as §6
[27] = biological target: Heat shock protein HSP 90-beta (Homo sapiens) (UniProt P08238); experiment: Binding affinity to human Hsp90 assessed as inhibition of interaction with His/GST-tagged recombinant co-chaperone FKBP51 up to 10 uM preincubated for 1 hr followed by co-chaperone addition measured after 1 hr by Western blotting analysis; summary of the method: as §6
[28] = biological target: Heat shock protein HSP 90-beta (Homo sapiens) (UniProt P08238); experiment: Inhibition of Hsp90 in human HeLa cells assessed as downregulation of FKBP51 protein level at 40 uM after 30 hours by Western blotting analysis in presence of proteasome inhibitor MG-132; format: cell-based
[29] = biological target: Heat shock protein HSP 90-beta (Homo sapiens) (UniProt P08238); experiment: Binding affinity to human Hsp90 assessed as inhibition of interaction with His/GST-tagged recombinant co-chaperone CYP40 up to 10 uM preincubated for 1 hr followed by co-chaperone addition measured after 1 hr by Western blotting analysis; summary of the method: as §6
[30] = biological target: Heat shock protein HSP 90-beta (Homo sapiens) (UniProt P08238); experiment: Inhibition of human Hsp90 assessed as disruption of interaction with recombinant p23 up to 10 uM by Western blotting analysis
[31] = biological target: Heat shock protein HSP 90-beta (Homo sapiens) (UniProt P08238); experiment: Inhibition of Hsp90 in human HeLa cells assessed as downregulation of FKBP52 protein level at 40 uM after 30 hours by Western blotting analysis in presence of proteasome inhibitor MG-132; format: cell-based
[32] = biological target: Heat shock protein HSP 90-beta (Homo sapiens) (UniProt P08238); experiment: Binding affinity to human Hsp90 assessed as inhibition of interaction with His/GST-tagged recombinant co-chaperone CHIP up to 10 uM preincubated for 1 hr followed by co-chaperone addition measured after 1 hr by Western blotting analysis; summary of the method: as §6

Structure (SMILES)	RLU [1]	RLU [2]	RLU [5]	RLU [6]	RLU [7]	RLU [9]	inhibition [11]	RLU [12]	RLU [13]	RLU [14]	RLU [16]	inhibition [17] [%]	RLU [18]	RLU [19]	RLU [20]	inhibition [21] [%]	RLU [22]	further results
CO[C@H]1[C@H](OC(=O)c2ccc(C)[nH]2)[C@H](O)[C@@H](Oc2ccc3c(O)c(NC(=O)c4c[nH]c(C(=O)Nc5c(O)c6ccc(O[C@H]7OC(C)(C)[C@@H](OC)[C@H](OC(=O)c8ccc(C)[nH]8)[C@@H]7O)c(C)c6oc5=O)c4C)c(=O)oc3c2C)OC1(C)C	497	520	467	10600	519	540	Active	565	19200	25400	4670	50	15500	498	22000	50	417	inhibition [3]: Active; inhibition [4]: Active; inhibition [8]: Active; inhibition [10]: Active; inhibition [15]: Active
CC(C)C[C@@H]1NC(=O)[C@H](C(C)C)N(C)C(=O)[C@@H](CC(C)C)NC(=O)[C@@H](Cc2ccccc2)NC(=O)[C@@H]([C@H](OCc2ccccc2)c2ccccc2)NC1=O (HELM PEPTIDE1{[O=C([C@H](N[*:1])[C@H](OCc1ccccc1)c1ccccc1)[*:2]].[dF].[dL].[meV].L}$PEPTIDE1,PEPTIDE1,1:R1-5:R2$$$V2.0)	6340	8670	8800	10800	3800	7810	Active	4360	21800	29600	5240	50	16800	5700	25300	50	9190	inhibition [23]: 55%; inhibition [24]: Active; inhibition [25]: Active; inhibition [26]: Active; inhibition [27]: Active; inhibition [28]: Active; inhibition [29]: Active; inhibition [30]: Active; inhibition [31]: Active; inhibition [32]: Active

Source: ChEMBL document CHEMBL3102849, “A heat shock protein 90 inhibitor that modulates the immunophilins and regulates hormone receptors without inducing the heat shock response” (Bioorg Med Chem Lett, 2014)
